One block for each compound: values may come before it.
Key:
[1] = target: T1, Programmed cell death protein 1/Programmed cell death 1 ligand 1 (Homo sapiens, UniProt Q9NZQ7); assay: Inhibition of His-tagged PD-1 (unknown origin)/hFc-tagged PD-L1 (unknown origin) protein-protein interaction incubated for 15 mins by HTRF assay; assay type: protein-complex assay
Method in brief: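 Small molecules were tested as 10-fold dilution series at a constant final 0.2% DMSO. IC50 came from a four-parameter variable-slope fit of normalized data, with three independent repeats.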

[2] = target: Programmed cell death 1 ligand 1 (Homo sapiens) (UniProt Q9NZQ7); assay: Inhibition of [89Zr]Zr-atezolizumab binding from human PD-L1 transfected in CHO cells assessed as radioligand activity at 200 nM preincubated for 30 mins followed by [89Zr]Zr-atezolizumab addition measured after 60 mins by Wizard2 gamma counter analysis (reference value: 8.4 %); assay type: cell-based; set-up: scale not given: the % may be the effect or the level left; details: time 90.0 min
[3] = tested on: CHO; assay: Biodistribution in CHO cells expressing hPD-L1 xenografted in NSG mouse co-xenografted with CHO-K1 cells at 31.91 +/- 3.05 MBq measured for 30 to 70 mins by Wizard2 gamma counter analysis; assay type: ADME, organism-based, Cricetulus griseus; details: chinese hamster, in vivo, time 30-70 min
Method in brief: (§1)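 Male NSG mice, 8–10 weeks old, carried subcutaneous CHO-K1 and CHO-hPD-L1 xenografts on opposite flanks (1.5 × 10^6 cells each in PBS/matrigel 1:1). Eleven days after inoculation, radiotracer was injected into the lateral tail vein under isoflurane. Organs were collected at 30, 40 and 70 min, wet-weighed and gamma-counted for 30 s. Counts were background- and decay-corrected to injection, expressed as %ID/g.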

[4] = tested on: CHO-K1; assay: Biodistribution in CHO-K1 cells xenografted in NSG mouse co-xenografted with CHO cells expressing hPD-L1 at 31.91 +/- 3.05 MBq measured for 30 to 70 mins by Wizard2 gamma counter analysis; assay type: ADME, organism-based, Cricetulus griseus; details: chinese hamster, in vivo, time 30-70 min; method in brief: as §1
[5] = Stability in mouse plasma assessed as compound remaining measured for 60 mins by HPLC analysis; assay type: ADME, cell-free; details: read-out: Stability
Method in brief: (§2)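 Formulated radiotracer (25 μL) was incubated in 1250 μL pooled mouse or human plasma at 37 °C. At 0, 15, 30 and 60 min, aliquots were quenched with equal-volume MeCN and centrifuged (4 min, 4 °C, 21,380g). Intact tracer (%) was measured by reversed-phase radio-HPLC.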

[6] = Stability in human plasma assessed as compound remaining measured for 60 mins by HPLC analysis; assay type: ADME, cell-free; details: read-out: Stability; method in brief: as §2
[7] = Biodistribution in kidney of NSG mouse xenografted with CHO-K1 cells/CHO cells expressing hPD-L1 at 31.91 +/- 3.05 MBq measured for 30 to 70 mins by Wizard2 gamma counter analysis; assay type: ADME, organism-based; details: in vivo, time 30-70 min; method in brief: as §1
[8] = Biodistribution in lung of NSG mouse xenografted with CHO-K1 cells/CHO cells expressing hPD-L1 at 31.91 +/- 3.05 MBq measured for 30 to 70 mins by Wizard2 gamma counter analysis; assay type: ADME, organism-based; details: in vivo, time 30-70 min; method in brief: as §1
[9] = Biodistribution in liver of NSG mouse xenografted with CHO-K1 cells/CHO cells expressing hPD-L1 at 31.91 +/- 3.05 MBq measured for 30 to 70 mins by Wizard2 gamma counter analysis; assay type: ADME, organism-based; details: in vivo, time 30-70 min; method in brief: as §1
[10] = Drug metabolism in brain of NSG mouse xenografted with CHO-K1 cells/CHO cells expressing hPD-L1 assessed as accumulation of radiometabolite formation at 31.91 +/- 3.05 MBq measured for 60 mins by micro-PET analysis; assay type: ADME, tissue-based; details: in vivo, 1 h
[11] = Drug metabolism in white adipose tissue of NSG mouse xenografted with CHO-K1 cells/CHO cells expressing hPD-L1 assessed as accumulation of radiometabolite formation at 31.91 +/- 3.05 MBq measured for 60 mins by micro-PET analysis; assay type: ADME, tissue-based; details: in vivo, 1 h
[12] = Biodistribution in brain of NSG mouse xenografted with CHO-K1 cells/CHO cells expressing hPD-L1 at 31.91 +/- 3.05 MBq measured for 60 mins by micro-PET analysis; assay type: ADME, organism-based; details: in vivo, 1 h
Method in brief: (§3)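 Dynamic whole-body μPET/CT ran up to 60 min and was reconstructed by OSEM3D/MAP. Volumes of interest came from fused PET/CT, with uptake normalized to injected dose and volume as %ID/cc.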

[13] = Biodistribution in white adipose tissue of NSG mouse xenografted with CHO-K1 cells/CHO cells expressing hPD-L1 at 31.91 +/- 3.05 MBq measured for 60 mins by micro-PET analysis; assay type: ADME, organism-based; details: in vivo, 1 h; method in brief: as §3
[14] = tested on: CHO; assay: Biodistribution in CHO cells expressing hPD-L1 xenografted in NSG mouse co-xenografted with CHO-K1 cells at 31.91 +/- 3.05 MBq measured for 60 mins by micro-PET analysis; assay type: ADME, organism-based, Cricetulus griseus; details: chinese hamster, in vivo, 1 h; method in brief: as §3
[15] = Biodistribution in kidney of NSG mouse xenografted with CHO-K1 cells/CHO cells expressing hPD-L1 at 31.91 +/- 3.05 MBq measured for 60 mins by micro-PET analysis; assay type: ADME, organism-based; details: in vivo, 1 h; method in brief: as §3
[16] = tested on: CHO-K1; assay: Biodistribution in CHO-K1 cells xenografted in NSG mouse co-xenografted with CHO cells expressing hPD-L1 at 31.91 +/- 3.05 MBq measured for 60 mins by micro-PET analysis; assay type: ADME, organism-based, Cricetulus griseus; details: chinese hamster, in vivo, 1 h; method in brief: as §3
[17] = Biodistribution in gall bladder of NSG mouse xenografted with CHO-K1 cells/CHO cells expressing hPD-L1 at 31.91 +/- 3.05 MBq measured for 60 mins by micro-PET analysis; assay type: ADME, organism-based; details: in vivo, 1 h; method in brief: as §3
[18] = Biodistribution in intestine of NSG mouse xenografted with CHO-K1 cells/CHO cells expressing hPD-L1 at 31.91 +/- 3.05 MBq measured for 60 mins by micro-PET analysis; assay type: ADME, organism-based; details: in vivo, 1 h; method in brief: as §3
[19] = Biodistribution in liver of NSG mouse xenografted with CHO-K1 cells/CHO cells expressing hPD-L1 at 31.91 +/- 3.05 MBq measured for 60 mins by micro-PET analysis; assay type: ADME, organism-based; details: in vivo, 1 h; method in brief: as §3
[20] = target: T1, Programmed cell death protein 1/Programmed cell death 1 ligand 1; assay: Inhibition of Ig-tagged PD-1 (unknown origin)/His-tagged PD-L1 (unknown origin) protein-protein interaction preincubated with PD-L1 for 15 mins followed by PD-1 addition measured after 15 mins by HTRF assay; assay type: protein-complex assay
[21] = target: Programmed cell death 1 ligand 1 (Homo sapiens) (UniProt Q9NZQ7); assay: Inhibition of [89Zr]Zr-atezolizumab binding from human PD-L1 transfected in CHO cells assessed as radioligand activity at 5000 nM preincubated for 30 mins followed by [89Zr]Zr-atezolizumab addition measured after 60 mins by Wizard2 gamma counter analysis (reference value: 8.4 %); assay type: cell-based; set-up: scale not given: the % may be the effect or the level left; details: time 90.0 min
[22] = Drug uptake in human A-375 cells expressing PD-L1 xenografted in bilateral tumors bearing BALB/c mouse model at ~7.4 MBq measured for 50 mins by micro-PET imaging analysis; assay type: ADME, cell-based; details: in vivo
[23] = Drug uptake in human A-375 cells xenografted in bilateral tumors bearing BALB/c mouse model at ~7.4 MBq measured for 50 mins by micro-PET imaging analysis; assay type: ADME, cell-based; details: in vivo
[24] = Biodistribution in bilateral tumors bearing BALB/c mouse model assessed as ratio of drug uptake in human A-375 cells expressing PD-L1 to drug uptake in human A-375 cells at ~7.4 MBq measured for 50 mins by micro-PET imaging analysis; assay type: ADME, organism-based, Neoplasm; details: a-375, 50 min
[25] = Drug uptake in mouse B16-F10 cells expressing PD-L1 in xenograft model; assay type: ADME, cell-based; details: in vivo
[26] = Drug uptake in human A-375 cells expressing PD-L1 xenografted in bilateral tumors bearing BALB/c mouse model at ~2.5 MBq measured for 120 mins by autoradiography; assay type: ADME, cell-based; details: in vivo, 2 h
[27] = Drug uptake in human A-375 cells xenografted in bilateral tumors bearing BALB/c mouse model at ~2.5 MBq measured for 120 mins by autoradiography; assay type: ADME, cell-based; details: in vivo, 2 h
[28] = Biodistribution in bilateral tumors bearing BALB/c mouse model assessed as ratio of drug uptake in human A-375 cells expressing PD-L1 to drug uptake in human A-375 cells at ~2.5 MBq measured for 120 mins by autoradiography; assay type: ADME, organism-based, Neoplasm; details: a-375, 2 h

Sequence of Programmed cell death 1 ligand 1 (Homo sapiens) (Q9NZQ7 whole entry): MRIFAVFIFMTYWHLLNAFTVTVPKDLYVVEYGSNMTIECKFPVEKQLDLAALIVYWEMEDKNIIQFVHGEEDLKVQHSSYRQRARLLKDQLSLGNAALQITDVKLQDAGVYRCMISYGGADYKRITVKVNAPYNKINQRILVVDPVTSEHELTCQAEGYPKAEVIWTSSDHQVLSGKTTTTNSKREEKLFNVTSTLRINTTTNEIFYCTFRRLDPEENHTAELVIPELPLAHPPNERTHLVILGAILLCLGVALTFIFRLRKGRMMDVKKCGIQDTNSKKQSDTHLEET
T1 sequence (Q15116 whole entry): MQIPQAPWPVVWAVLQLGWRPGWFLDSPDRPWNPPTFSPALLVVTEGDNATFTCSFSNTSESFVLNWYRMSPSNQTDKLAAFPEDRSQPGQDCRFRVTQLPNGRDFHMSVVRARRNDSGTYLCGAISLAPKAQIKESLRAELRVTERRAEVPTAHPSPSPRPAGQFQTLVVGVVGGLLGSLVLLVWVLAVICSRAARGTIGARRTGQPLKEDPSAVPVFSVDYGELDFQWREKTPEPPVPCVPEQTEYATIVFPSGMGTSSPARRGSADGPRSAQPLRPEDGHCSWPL
T1 sequence (Q9NZQ7 whole entry): as the sequence (Q9NZQ7 whole entry) above

SMILES: N#Cc1cc(COc2cc(OCc3cccc(-c4ccc5c(c4)OCCO5)c3Br)c(Cl)cc2CN2CCCC[C@H]2C(=O)O)ccn1
IC50 [1]: 0.001 nM

SMILES: CCOC(=O)/C(C#N)=C/c1cccc(C#N)c1
Activity [2]: 0%

Drug uptake [3]: < 1.5 % ID/g
Drug uptake [4]: < 1.5 % ID/g
remaining at 1 h [5]: > 99%
remaining at 1 h [6]: > 99%
Drug uptake [7]: Active
Drug uptake [8]: Active
Drug uptake [9]: Active
Drug metabolism [10]: Metabolite_Notdetected
Drug metabolism [11]: Metabolite_Notdetected
Drug uptake [12]: < 1.2 %ID/cc
Drug uptake [13]: < 1.2 %ID/cc
Drug uptake [14]: < 1.2 %ID/cc
Drug uptake [15]: Active
Drug uptake [16]: < 1.2 %ID/cc
Drug uptake [17]: Active
Drug uptake [18]: Active
Drug uptake [19]: Active
SMILES: Cc1c(COc2cc(OCc3ccnc(C#N)c3)c(CN([11CH3])CCO)cc2Cl)cccc1-c1ccc2c(c1)OCCO2

SMILES: N#Cc1cncc(COc2cc(OCc3cccc(-c4ccccc4)c3Br)c(Cl)cc2CN2CCCC[C@H]2C(=O)O)c1
IC50 [1]: 0.01 nM

SMILES: Cc1cc(CN2CCCCC2C(=O)O)ccc1OCc1cccc(-c2ccccc2)c1C (configuration not stated)
IC50 [20]: 6 nM

SMILES: Cc1c(COc2cc(OCc3ccnc(C#N)c3)c(CN(C)CCO)cc2Cl)cccc1-c1ccc2c(c1)OCCO2
Activity [21]: 4.7%

SMILES: COc1cc(OCc2cccc(-c3ccc4c(c3)OCCO4)c2C)cc(OC)c1CNCCNC(C)=O
IC50 [20]: 6 nM

Drug uptake [22]: 3.53 %ID/ml
Drug uptake [23]: 1.19 %ID/ml
Ratio [24]: 3
SMILES: Cc1c(COc2cc(OCc3cccc(C#N)c3)c(CN3CCN(CCOCCOCCOCC[18F])CC3)cc2Cl)cccc1-c1ccc2c(c1)OCCO2

SMILES: Cc1c(COc2cc(OCc3ccnc(C#N)c3)c(CN(C)[C@H](CO)C(=O)O)cc2Cl)cccc1-c1ccc2c(c1)OCCO2
Activity [21]: 4.2%

SMILES: Cc1c(COc2cc(OCc3cccc(OS(=O)(=O)[18F])c3)c(CNC(CO)(CO)CO)cc2Cl)cccc1-c1ccc2c(c1)OCCO2
Drug uptake [25]: 3.33 %ID/ml

Drug uptake [26]: 3.98 % ID/g
Drug uptake [27]: 1.38 % ID/g
Ratio [28]: 2.9
SMILES: Cc1c(COc2cc(OCc3cccc(C#N)c3)c(CNCCNC(=O)CO/N=C/[C@H]([18F])[C@@H](O)[C@H](O)[C@H](O)CO)cc2Cl)cccc1-c1ccc2c(c1)OCCO2

SMILES: CCOc1cccc(-c2cccc(COc3cc(OC)c(CNCCNC(C)=O)c(OC)c3)c2C)c1
IC50 [20]: 110 nM

Reference: ChEMBL document CHEMBL5335834, “Development and In Vivo Evaluation of Small-Molecule Ligands for Positron Emission Tomography of Immune Checkpoint Modulation Targeting Programmed Cell Death 1 Ligand 1” (J Med Chem, 2024)
